Test results from ChEMBL document CHEMBL1817648, “Synthesis and in vitro antibacterial activity of a series of novel gatifloxacin derivatives” (Eur J Med Chem, 2011).
In brackets after ≈: the same amount, converted by molar mass.

Experiments:
[1] = tested on: Pseudomonas aeruginosa; experiment: Antibacterial activity against Pseudomonas aeruginosa ATCC 27853 after 18 to 24 hrs by NCCLS M100-S11 two fold serial dilution method; type: functional
[2] = tested on: Enterococcus faecium; experiment: Antibacterial activity against Enterococcus faecium 08-2 after 18 to 24 hrs by NCCLS M100-S11 two fold serial dilution method; type: functional
[3] = tested on: Streptococcus pneumoniae; experiment: Antibacterial activity against Streptococcus pneumoniae 08-2 after 18 to 24 hrs by NCCLS M100-S11 two fold serial dilution method; type: functional
[4] = tested on: Staphylococcus epidermidis; experiment: Antibacterial activity against methicillin-resistant Staphylococcus epidermidis 09-4 after 18 to 24 hrs by NCCLS M100-S11 two fold serial dilution method; type: functional
Procedure, shortened: (§1)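 Two-fold serial dilution in agar medium. MIC read as the lowest concentration giving complete inhibition of bacterial growth after incubation at 35 °C for 18–24 h.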

[5] = tested on: Enterococcus faecalis; experiment: Antibacterial activity against Enterococcus faecalis 08-10 after 18 to 24 hrs by NCCLS M100-S11 two fold serial dilution method; type: functional
[6] = tested on: Staphylococcus epidermidis; experiment: Antibacterial activity against methicillin-sensitive Staphylococcus epidermidis 09-6 after 18 to 24 hrs by NCCLS M100-S11 two fold serial dilution method; type: functional; procedure, shortened: as §1
[7] = tested on: Klebsiella pneumoniae; experiment: Antibacterial activity against Klebsiella pneumoniae 09-23 after 18 to 24 hrs by NCCLS M100-S11 two fold serial dilution method; type: functional
[8] = tested on: Staphylococcus epidermidis; experiment: Antibacterial activity against methicillin-sensitive Staphylococcus epidermidis 09-3 after 18 to 24 hrs by NCCLS M100-S11 two fold serial dilution method; type: functional; procedure, shortened: as §1
[9] = tested on: Escherichia coli; experiment: Antibacterial activity against Escherichia coli 08-21 after 18 to 24 hrs by NCCLS M100-S11 two fold serial dilution method; type: functional
[10] = tested on: Klebsiella pneumoniae; experiment: Antibacterial activity against Klebsiella pneumoniae 09-22 after 18 to 24 hrs by NCCLS M100-S11 two fold serial dilution method; type: functional
[11] = tested on: Pseudomonas aeruginosa; experiment: Antibacterial activity against Pseudomonas aeruginosa 09-33 after 18 to 24 hrs by NCCLS M100-S11 two fold serial dilution method; type: functional
[12] = tested on: Pseudomonas aeruginosa; experiment: Antibacterial activity against Pseudomonas aeruginosa 09-32 after 18 to 24 hrs by NCCLS M100-S11 two fold serial dilution method; type: functional
[13] = tested on: Enterococcus faecalis; experiment: Antibacterial activity against Enterococcus faecalis 08-12 after 18 to 24 hrs by NCCLS M100-S11 two fold serial dilution method; type: functional
[14] = tested on: Streptococcus pneumoniae; experiment: Antibacterial activity against Streptococcus pneumoniae 08-4 after 18 to 24 hrs by NCCLS M100-S11 two fold serial dilution method; type: functional
[15] = tested on: Pseudomonas aeruginosa; experiment: Antibacterial activity against Pseudomonas aeruginosa 09-34 after 18 to 24 hrs by NCCLS M100-S11 two fold serial dilution method; type: functional
[16] = tested on: Staphylococcus aureus; experiment: Antibacterial activity against Staphylococcus aureus ATCC 25923 after 18 to 24 hrs by NCCLS M100-S11 two fold serial dilution method; type: functional; conditions: ATCC25923
[17] = tested on: Escherichia coli; experiment: Antibacterial activity against Escherichia coli 08-22 after 18 to 24 hrs by NCCLS M100-S11 two fold serial dilution method; type: functional
[18] = tested on: Escherichia coli; experiment: Antibacterial activity against Escherichia coli ATCC 25922 after 18 to 24 hrs by NCCLS M100-S11 two fold serial dilution method; type: functional; conditions: ATCC25922
[19] = tested on: Staphylococcus aureus; experiment: Antibacterial activity against methicillin-sensitive Staphylococcus aureus 08-1 after 18 to 24 hrs by NCCLS M100-S11 two fold serial dilution method; type: functional
[20] = tested on: Staphylococcus aureus; experiment: Antibacterial activity against methicillin-resistant Staphylococcus aureus 08-1 after 18 to 24 hrs by NCCLS M100-S11 two fold serial dilution method; type: functional; procedure, shortened: as §1
[21] = Cytotoxicity against african green monkey Vero cells after 72 hrs by MTT assay; type: cell-based; conditions: chlorocebus sabaeus
Procedure, shortened: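 Vero cells were kept in Minimum Essential Medium with Earle's salts plus 10% fetal bovine serum at 37 °C under 5% CO₂. Cells were seeded at 1 × 10⁴ per well and allowed to recover 24 h. Medium was then replaced with assay medium containing compound or no drug, and cells were exposed for 72 h. CC₅₀ is the 50% cellular cytotoxic concentration.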

[22] = tested on: Enterococcus faecium; experiment: Antibacterial activity against Enterococcus faecium 08-7 after 18 to 24 hrs by NCCLS M100-S11 two fold serial dilution method; type: functional
[23] = tested on: Pseudomonas aeruginosa; experiment: Ratio of levofloxacin MIC to compound MIC for Pseudomonas aeruginosa 09-34; type: functional
[24] = tested on: Pseudomonas aeruginosa; experiment: Ratio of levofloxacin MIC to compound MIC for Pseudomonas aeruginosa ATCC 27853; type: functional
[25] = tested on: Pseudomonas aeruginosa; experiment: Ratio of levofloxacin MIC to compound MIC for Pseudomonas aeruginosa 09-33; type: functional
[26] = tested on: Pseudomonas aeruginosa; experiment: Ratio of levofloxacin MIC to compound MIC for Pseudomonas aeruginosa 09-32; type: functional

| Structure (SMILES) | MIC [1] [µg/mL] | MIC [2] [µg/mL] | MIC [3] [µg/mL] | MIC [4] [µg/mL] | MIC [5] [µg/mL] | MIC [6] [µg/mL] | MIC [7] [µg/mL] | MIC [8] [µg/mL] | MIC [9] [µg/mL] | MIC [10] [µg/mL] | MIC [11] [µg/mL] | MIC [12] [µg/mL] | MIC [13] [µg/mL] | MIC [14] [µg/mL] | MIC [15] [µg/mL] | MIC [16] [µg/mL] | MIC [17] [µg/mL] | MIC [18] [µg/mL] | MIC [19] [µg/mL] | MIC [20] [µg/mL] | further results |
| --- | --- | --- | --- | --- | --- | --- | --- | --- | --- | --- | --- | --- | --- | --- | --- | --- | --- | --- | --- | --- | --- |
| COc1c(N2CCN(C/C(C)=N/O)C(C)C2)c(F)cc2c(=O)c(C(=O)O)cn(C3CC3)c12 (stereo not drawn) | 32 (≈ 71.7 µM) | > 128 | 128 (≈ 287 µM) | 0.25 (≈ 0.56 µM) | > 128 | 0.25 (≈ 0.56 µM) | > 128 | 0.25 (≈ 0.56 µM) | > 128 | > 128 | > 128 | 32 (≈ 71.7 µM) | > 128 | 0.25 (≈ 0.56 µM) | > 128 | 0.25 (≈ 0.56 µM) | > 128 | 128 (≈ 287 µM) | 0.25 (≈ 0.56 µM) | > 128 | CC50 at 72 h [21]: 177 µg/mL (≈ 396 µM); MIC [22]: > 128 µg/mL |
| COc1c(N2CCN(CC/C(C)=N/O)C(C)C2)c(F)cc2c(=O)c(C(=O)O)cn(C3CC3)c12 (stereo not drawn) | 8 (≈ 17.4 µM) | 64 (≈ 139 µM) | 32 (≈ 69.5 µM) | 0.25 (≈ 0.543 µM) | > 128 | 0.25 (≈ 0.543 µM) | 8 (≈ 17.4 µM) | 0.25 (≈ 0.543 µM) | 64 (≈ 139 µM) | 64 (≈ 139 µM) | > 128 | 4 (≈ 8.69 µM) | > 128 | 4 (≈ 8.69 µM) | 8 (≈ 17.4 µM) | 2 (≈ 4.34 µM) | 64 (≈ 139 µM) | 16 (≈ 34.7 µM) | 32 (≈ 69.5 µM) | 32 (≈ 69.5 µM) | CC50 at 72 h [21]: 44.2 µg/mL (≈ 96 µM); MIC [22]: 64 µg/mL (≈ 139 µM) |
| CO/N=C(\C)CCN1CCN(c2c(F)cc3c(=O)c(C(=O)O)cn(C4CC4)c3c2OC)CC1C (stereo not drawn) | 128 (≈ 270 µM) | > 128 | > 128 | 2 (≈ 4.21 µM) | > 128 | 1 (≈ 2.11 µM) | > 128 | 0.5 (≈ 1.05 µM) | > 128 | > 128 | > 128 | 128 (≈ 270 µM) | > 128 | > 128 | > 128 | 0.5 (≈ 1.05 µM) | > 128 | 128 (≈ 270 µM) | 2 (≈ 4.21 µM) | > 128 | CC50 at 72 h [21]: 157 µg/mL (≈ 332 µM); MIC [22]: > 128 µg/mL |
| CCO/N=C(\C)CCN1CCN(c2c(F)cc3c(=O)c(C(=O)O)cn(C4CC4)c3c2OC)CC1C (stereo not drawn) | > 128 | > 128 | 128 (≈ 262 µM) | 0.5 (≈ 1.02 µM) | > 128 | 0.5 (≈ 1.02 µM) | > 128 | 0.5 (≈ 1.02 µM) | > 128 | 128 (≈ 262 µM) | > 128 | 128 (≈ 262 µM) | > 128 | > 128 | > 128 | 64 (≈ 131 µM) | > 128 | > 128 | 128 (≈ 262 µM) | 16 (≈ 32.7 µM) | CC50 at 72 h [21]: 88.4 µg/mL (≈ 181 µM); MIC [22]: > 128 µg/mL |
| COc1c(N2CCN(CC/C(C)=N/NC(N)=O)C(C)C2)c(F)cc2c(=O)c(C(=O)O)cn(C3CC3)c12 (stereo not drawn) | 4 (≈ 7.96 µM) | 8 (≈ 15.9 µM) | 8 (≈ 15.9 µM) | 1 (≈ 1.99 µM) | 8 (≈ 15.9 µM) | 0.25 (≈ 0.497 µM) | 2 (≈ 3.98 µM) | 0.25 (≈ 0.497 µM) | 8 (≈ 15.9 µM) | 1 (≈ 1.99 µM) | 16 (≈ 31.8 µM) | 0.25 (≈ 0.497 µM) | 8 (≈ 15.9 µM) | 2 (≈ 3.98 µM) | 2 (≈ 3.98 µM) | 0.5 (≈ 0.995 µM) | 4 (≈ 7.96 µM) | 2 (≈ 3.98 µM) | 1 (≈ 1.99 µM) | 2 (≈ 3.98 µM) | CC50 at 72 h [21]: 31.2 µg/mL (≈ 62.2 µM); MIC [22]: 8 µg/mL (≈ 15.9 µM) |
| COc1c(N2CCN(CC/C(C)=N/Nc3ccccc3)C(C)C2)c(F)cc2c(=O)c(C(=O)O)cn(C3CC3)c12 (stereo not drawn) | 0.5 (≈ 0.933 µM) | 0.5 (≈ 0.933 µM) | 0.5 (≈ 0.933 µM) | 0.06 (≈ 0.112 µM) | 0.5 (≈ 0.933 µM) | 0.25 (≈ 0.467 µM) | 1 (≈ 1.87 µM) | 0.06 (≈ 0.112 µM) | 1 (≈ 1.87 µM) | 0.5 (≈ 0.933 µM) | 0.5 (≈ 0.933 µM) | 0.5 (≈ 0.933 µM) | 1 (≈ 1.87 µM) | 0.25 (≈ 0.467 µM) | 0.25 (≈ 0.467 µM) | 0.06 (≈ 0.112 µM) | 1 (≈ 1.87 µM) | 0.25 (≈ 0.467 µM) | 0.125 (≈ 0.233 µM) | 0.25 (≈ 0.467 µM) | Ratio [23]: 2; Ratio [24]: 2; CC50 at 72 h [21]: 62.5 µg/mL (≈ 117 µM); MIC [22]: 0.5 µg/mL (≈ 0.933 µM); Ratio [25]: 2; Ratio [26]: 2 |
| COc1c(N2CCN(O)C(C)C2)c(F)cc2c(=O)c(C(=O)O)cn(C3CC3)c12 (stereo not drawn) | 4 (≈ 10.2 µM) | 16 (≈ 40.9 µM) | 16 (≈ 40.9 µM) | 0.25 (≈ 0.639 µM) | 16 (≈ 40.9 µM) | 0.25 (≈ 0.639 µM) | 16 (≈ 40.9 µM) | 0.25 (≈ 0.639 µM) | 16 (≈ 40.9 µM) | 2 (≈ 5.11 µM) | 32 (≈ 81.8 µM) | 2 (≈ 5.11 µM) | 16 (≈ 40.9 µM) | 2 (≈ 5.11 µM) | 4 (≈ 10.2 µM) | 0.125 (≈ 0.319 µM) | 16 (≈ 40.9 µM) | 4 (≈ 10.2 µM) | 0.25 (≈ 0.639 µM) | 0.25 (≈ 0.639 µM) | CC50 at 72 h [21]: 19.7 µg/mL (≈ 50.3 µM); MIC [22]: 16 µg/mL (≈ 40.9 µM) |
